In ChEMBL document CHEMBL5150051, “Identification and Characterization of a Novel Indoleamine 2,3-Dioxygenase 1 Protein Degrader for Glioblastoma” (J Med Chem, 2022):
Calls of active or inactive are those of the source.

Columns and labels:
[1] = molecular target: T1, Protein cereblon/Indoleamine 2,3-dioxygenase 1 (Homo sapiens, UniProt P14902+Q96SW2); test: Protac activity at IDO1/CRBN in human U87 cells assessed as decrease in phosphorylated p65 in nucleus at 1 to 10 uM measured after 24 hrs by Western blot analysis; format: cell-based; conditions: dose 1-10 µM
Outline: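 Cytoplasmic and nuclear fractions prepared from U87 cells after 24 h treatment with DMSO or compound. Fractions blotted for IDO1, phospho-p65 and total p65, with HDAC2 as nuclear marker and tubulin as cytoplasmic marker.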
Target sequence in this assay (P14902 whole entry, looked up): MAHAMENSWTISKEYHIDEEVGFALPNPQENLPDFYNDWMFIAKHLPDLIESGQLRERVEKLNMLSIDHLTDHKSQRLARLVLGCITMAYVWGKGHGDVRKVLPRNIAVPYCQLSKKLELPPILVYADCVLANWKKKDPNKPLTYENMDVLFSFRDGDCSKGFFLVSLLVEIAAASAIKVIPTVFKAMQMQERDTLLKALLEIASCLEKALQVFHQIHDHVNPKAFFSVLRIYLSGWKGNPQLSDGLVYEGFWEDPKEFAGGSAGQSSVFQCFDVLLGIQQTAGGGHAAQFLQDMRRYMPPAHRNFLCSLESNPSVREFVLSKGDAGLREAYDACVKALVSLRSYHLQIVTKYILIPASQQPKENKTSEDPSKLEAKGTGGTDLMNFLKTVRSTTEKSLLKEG
Target sequence in this assay (Q96SW2 whole entry, looked up): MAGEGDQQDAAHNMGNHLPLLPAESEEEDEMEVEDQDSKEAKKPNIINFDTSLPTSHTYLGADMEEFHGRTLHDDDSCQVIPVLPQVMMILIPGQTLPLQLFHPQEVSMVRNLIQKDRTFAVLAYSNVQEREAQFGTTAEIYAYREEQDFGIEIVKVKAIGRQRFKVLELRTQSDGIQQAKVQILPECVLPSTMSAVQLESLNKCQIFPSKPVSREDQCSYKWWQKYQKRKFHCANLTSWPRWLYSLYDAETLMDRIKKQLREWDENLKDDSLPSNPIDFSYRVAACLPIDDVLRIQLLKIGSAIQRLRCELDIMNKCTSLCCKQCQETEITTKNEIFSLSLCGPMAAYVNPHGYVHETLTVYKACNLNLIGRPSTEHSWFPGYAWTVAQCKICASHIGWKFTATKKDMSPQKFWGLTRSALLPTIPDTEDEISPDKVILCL

[2] = Drug uptake in C57BL/6 mouse intestine at 50 mg/kg, ip treated 5 days/week for 3 weeks by LC/MS/MS analysis; format: ADME, organism-based; conditions: in vivo, 504 h
[3] = molecular target: T1, Protein cereblon/Indoleamine 2,3-dioxygenase 1; test: Protac activity at IDO1/CRBN in IFNgamma-stimulated human OVCAR-5 cells assessed as IDO1 degradation by measuring decrease in intracellular protein level measured after 24 hrs by Western blotting analysis; format: cell-based; conditions: dose 1-10 µM, DDE = dose-dependent effect
Target sequence in this assay (P14902 whole entry, looked up): as the sequence (P14902 whole entry, looked up) above
Target sequence in this assay (Q96SW2 whole entry, looked up): as the sequence (Q96SW2 whole entry, looked up) above

[4] = molecular target: T1, Protein cereblon/Indoleamine 2,3-dioxygenase 1; test: Binding affinity to CRBN/IDO1 (unknown origin) assessed as ternary complex affinity by bio-layer interferometry assay; format: protein assay
Outline: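 For the ternary complex, compound was preincubated with a 25-fold molar excess of CRBN, and binding of this binary complex to IDO1 was followed in real time.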
Target sequence in this assay (P14902 whole entry, looked up): as the sequence (P14902 whole entry, looked up) above
Target sequence in this assay (Q96SW2 whole entry, looked up): as the sequence (Q96SW2 whole entry, looked up) above

[5] = molecular target: T1, Protein cereblon/Indoleamine 2,3-dioxygenase 1; test: Protac activity at IDO1/CRBN in IFNgamma-stimulated human GBM43 cells assessed as IDO1 degradation measured after 24 hrs by Western blotting analysis; format: cell-based, GBM43 cell
Outline: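 GBM43 cells stimulated with 50 ng/mL human IFNγ for 24 h, then treated across 0.01 to 30 μM for 24 h. IDO1 was quantified by western blot densitometry as percent of IFNγ-induced untreated level. DC50 came from the dose-response curve; n = 3 independent experiments, mean ± SEM.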

[6] = molecular target: T2, Indoleamine 2,3-dioxygenase 1 (Homo sapiens, UniProt P14902); test: Inhibition of human IDO1 expressed in Escherichia coli BL21(DE3) using D-tryptophan as substrate assessed as formation of kynurenine production; conditions: DDE = dose-dependent effect
[7] = molecular target: T1, Protein cereblon/Indoleamine 2,3-dioxygenase 1; test: Protac activity at IDO1/CRBN in IFNgamma-stimulated human PBMC cells isolated form GBM patient assessed as IDO1 degradation by measuring decrease in intracellular protein level measured after 24 hrs by Western blotting analysis; format: cell-based; conditions: DDE = dose-dependent effect
Target sequence in this assay (P14902 whole entry, looked up): as the sequence (P14902 whole entry, looked up) above
Target sequence in this assay (Q96SW2 whole entry, looked up): as the sequence (Q96SW2 whole entry, looked up) above

[8] = molecular target: T2, Indoleamine 2,3-dioxygenase 1; test: Binding affinity to IDO1 (unknown origin) assessed as binary complex stability by measuring half-life by bio-layer interferometry assay
[9] = molecular target: T1, Protein cereblon/Indoleamine 2,3-dioxygenase 1; test: Protac activity at IDO1/CRBN in IFNgamma-stimulated human GBM6 cells assessed as IDO1 degradation measured after 24 hrs by Western blotting analysis; format: cell-based; conditions: dose 0.1-10 µM, DDE = dose-dependent effect
Target sequence in this assay (P14902 whole entry, looked up): as the sequence (P14902 whole entry, looked up) above
Target sequence in this assay (Q96SW2 whole entry, looked up): as the sequence (Q96SW2 whole entry, looked up) above

[10] = molecular target: T1, Protein cereblon/Indoleamine 2,3-dioxygenase 1; test: Protac activity at CRBN/IDO1-FLAG expressed in human U87 cells assessed as IDO1 degradation measured at 1 to 10 uM after 24 hrs by Western blotting analysis; format: cell-based; conditions: dose 1-10 µM
Target sequence in this assay (P14902 whole entry, looked up): as the sequence (P14902 whole entry, looked up) above
Target sequence in this assay (Q96SW2 whole entry, looked up): as the sequence (Q96SW2 whole entry, looked up) above

[11] = molecular target: T1, Protein cereblon/Indoleamine 2,3-dioxygenase 1; test: Protac activity at IDO1/CRBN in IFNgamma-stimulated human CD18 cells assessed as IDO1 degradation by measuring decrease in intracellular protein level measured after 24 hrs by Western blotting analysis; format: cell-based; conditions: CD18 cell, DDE = dose-dependent effect
[12] = molecular target: T1, Protein cereblon/Indoleamine 2,3-dioxygenase 1; test: Protac activity at IDO1/CRBN in human U87 cells assessed as IDO1 degradation at 10 uM measured after compound washout by Western blotting analysis relative to control; format: cell-based
Outline: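 U87 cells exposed to PROTAC for 24 h, after which compound was fully withdrawn from the medium and culture continued without it for up to 48 h. IDO1 levels then assessed by western blot.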

[13] = Drug uptake in C57BL/6 mouse liver at 100 mg/kg, ip treated 5 days/week for 3 weeks by LC/MS/MS analysis; format: ADME, organism-based; conditions: in vivo, 504 h
[14] = molecular target: T1, Protein cereblon/Indoleamine 2,3-dioxygenase 1; test: Protac activity at IDO1/CRBN in IFNgamma-stimulated human PC-3 cells assessed as IDO1 degradation by measuring decrease in intracellular protein level measured after 24 hrs by Western blotting analysis; format: cell-based; conditions: dose 1-10 µM, DDE = dose-dependent effect
[15] = molecular target: T1, Protein cereblon/Indoleamine 2,3-dioxygenase 1; test: Protac activity at IDO1/CRBN in IFNgamma-stimulated human PBMC cells isolated form non-GBM patient assessed as IDO1 degradation by measuring decrease in intracellular protein level measured after 24 hrs by Western blotting analysis; format: cell-based; conditions: DDE = dose-dependent effect
[16] = molecular target: T1, Protein cereblon/Indoleamine 2,3-dioxygenase 1; test: Protac activity at CRBN/IDO1 in IFNgamma-stimulated human U87 cells assessed as decrease in kynurenine level measured after 24 hrs by Ehrlich's test; format: cell-based; conditions: DDE = dose-dependent effect
Outline: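 U87 or GBM43 cells given compound together with 50 ng/mL IFNγ for 24 h. Supernatant kynurenine was measured with Ehrlich's reagent. Cells cultured without IFNγ served as control.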

[17] = Cmax in C57BL/6 mouse brain at 25 mg/kg, ip; format: ADME, organism-based; set-up: dose 25 mg/kg, route ip
[18] = molecular target: T1, Protein cereblon/Indoleamine 2,3-dioxygenase 1; test: Protac activity at CRBN/IDO1 in human U87 cells assessed as decrease in phosphorylated NF-kappaB p65 in nucleus at 1 to 10 uM measured after 24 hrs by Western blot analysis; format: cell-based; conditions: dose 1-10 µM
[19] = Drug uptake in C57BL/6 mouse brain at 25 mg/kg, ip measured after 6 hrs by equilibrium dialysis; format: ADME, organism-based; conditions: in vivo
Outline: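 C57BL/6 mice received a single 25 mg/kg ip dose. Serum and brain were sampled at 0 to 24 h and the drug was quantified by mass spectrometry (n = 3 mice/dose). Binding to mouse brain homogenate was measured by 6 h equilibrium dialysis.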

[20] = Cmax in C57BL/6 mouse plasma at 25 mg/kg, ip; format: ADME, organism-based; set-up: dose 25 mg/kg, route ip
[21] = molecular target: T1, Protein cereblon/Indoleamine 2,3-dioxygenase 1; test: Protac activity at CRBN/IDO1 non-enzyme mediated NF-kappaB signal in IFNgamma-stimulated human GBM43 cells assessed as decrease in p65 phosphorylation at 0.1 to 10 uM measured after 24 hrs Western blotting assay; format: cell-based; conditions: GBM43 cell, dose 0.1-10 µM
Outline: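 IFNγ-stimulated cells were induced for 24 h, then treated at several concentrations for 24 h. Lysates were western blotted for IDO1, phospho-p65, total p65 and GAPDH.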

[22] = molecular target: T1, Protein cereblon/Indoleamine 2,3-dioxygenase 1; test: Protac activity at IDO1/CRBN in IFNgamma-stimulated human U87 cells assessed as IDO1 degradation by measuring decrease in protein level measured after 24 hrs by Western blotting analysis; format: cell-based; conditions: dose 0.1-10 µM, DDE = dose-dependent effect
Outline: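 U87 cells given human IFNγ 50 ng/mL for 24 h to induce IDO1, then PROTAC over a dose range starting at 0.01 μM and rising to 30 μM for 24 h. Western blot read-out. IDO1 band densitometry normalized to untreated samples and fitted to give DC50, the concentration giving 50% IDO1 degradation. n = 3 independent experiments, mean ± SEM.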

[23] = molecular target: Ido1/Crbn (Mus musculus) (UniProt P28776+Q8C7D2); test: Protac activity at CRBN/IDO1 non-enzyme mediated p65 phosphorylation in mouse GL261 cells expressing IDO1 cDNA measured at 0.1 to 10 uM after 24 hrs by Western blotting analysis; conditions: dose 0.1-10 µM
[24] = Drug uptake in C57BL/6 mouse brain at 10 to 100 mg/kg, ip treated 5 days/week for 3 weeks by LC/MS/MS analysis; format: ADME, organism-based; conditions: in vivo, 504 h, dose 10-100 mg/kg
Outline: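 Male C57BL/6 mice dosed ip at 10, 25, 50 or 100 mg/kg, 5 days/week for 3 weeks, alongside vehicle. After 3 weeks, serum and brain homogenate were analysed by mass spectrometry for drug level; mean ± SEM, n = 3 mice/dose.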

T2 sequence (P14902 whole entry, looked up): as the sequence (P14902 whole entry, looked up) above
Ido1/Crbn (Mus musculus), sequence (P28776 whole entry, looked up): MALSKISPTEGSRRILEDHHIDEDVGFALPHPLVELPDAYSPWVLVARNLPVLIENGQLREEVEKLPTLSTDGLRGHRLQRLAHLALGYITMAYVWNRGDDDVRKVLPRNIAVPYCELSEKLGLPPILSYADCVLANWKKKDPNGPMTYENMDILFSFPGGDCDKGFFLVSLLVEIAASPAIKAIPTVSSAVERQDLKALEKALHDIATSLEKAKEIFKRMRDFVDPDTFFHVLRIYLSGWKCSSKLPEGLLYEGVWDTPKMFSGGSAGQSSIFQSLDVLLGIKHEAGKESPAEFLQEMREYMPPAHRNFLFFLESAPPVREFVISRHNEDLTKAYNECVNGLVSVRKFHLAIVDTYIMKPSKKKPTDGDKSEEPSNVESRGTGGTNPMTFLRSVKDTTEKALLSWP
Ido1/Crbn (Mus musculus), sequence (Q8C7D2 whole entry, looked up): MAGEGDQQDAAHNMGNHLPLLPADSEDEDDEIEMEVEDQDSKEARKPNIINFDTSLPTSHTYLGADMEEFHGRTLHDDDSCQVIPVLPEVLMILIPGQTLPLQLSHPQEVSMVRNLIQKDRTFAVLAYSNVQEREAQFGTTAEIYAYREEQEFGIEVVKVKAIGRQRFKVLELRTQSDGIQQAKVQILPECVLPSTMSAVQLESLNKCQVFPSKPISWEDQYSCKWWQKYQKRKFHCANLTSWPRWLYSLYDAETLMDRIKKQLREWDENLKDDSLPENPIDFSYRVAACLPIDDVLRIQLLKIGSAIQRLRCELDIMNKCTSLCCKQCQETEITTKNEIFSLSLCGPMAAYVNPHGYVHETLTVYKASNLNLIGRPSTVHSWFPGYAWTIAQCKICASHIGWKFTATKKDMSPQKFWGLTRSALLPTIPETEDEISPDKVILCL

C[C@@H](C(=O)Nc1ccc(OC2CCN(C(=O)CCOCCOCCNc3cccc4c3C(=O)N(C3CCC(=O)NC3=O)C4=O)CC2)cc1)[C@H]1CC[C@@H](c2ccnc3ccc(F)cc32)CC1 (stereo not given in full)
117 nM: K [4]
Active: Drug uptake [2] | Drug uptake [13] | Drug uptake [24]
544 nM: EC50 [5]
2 µM: Cmax [17]
active: Activity [1] | Activity [3] Dde | Activity ([5]; GBM43 cell, dose 1-10 µM, DDE = dose-dependent effect) Dde | Activity [6] Dde | Activity [7] Dde | Activity [9] Dde | Activity [10] | Activity [11] Dde | Activity [12] | Activity [14] Dde | Activity [15] Dde | inhibition [16] Dde | Activity [18] | inhibition [21] | Activity [22] Dde | inhibition [23]
99.8%: Drug uptake [19]
16 s: T1/2 [8]
365 µM: Cmax [20]
